Only some compounds are listed: those with a hit (about 1.2% of all), similar ones and a draw of the others.
FN deposit inh: fibronectin deposition inhibition; AH1F fibroblasts, Alexa488-fibronectin deposition fluorescence, overnight; inhibition, % at 12.6 µM; 350,000 compounds, 0.086% hits; AID 743247;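 active means mean inhibition across replicates of 30% or more, regardless of how many single replicates reach that level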
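test system = AH1F fibroblasts assembling fluorescent fibronectin matrix | quantity = 10000 AH1F cells per well | buffer or medium = DMEM plus 2% serum, read in PBS | doses = single dose, pinned | incubation = 1 h cell attachment, overnight exposure to compound and label | detection = fluorescence at 485 nm excitation, 525 nm emission | read-out basis = inhibition from reduced deposited-fibronectin fluorescence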
CaV13 FRET inh: Primary screen for inhibitors of IQ motif and Ca2+-dependent inactivation inhibitor domain binding in CACNA1D, Förster resonance energy transfer in living cells, …. 340,000 compounds, 0.098% hits. HEK cells, CFP/YFP FRET ICDI-IQ, plate reader, 10 min; percent FRET-ratio fall versus neutral wells. inhibition, % at 12.3 µM;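 active means mean replicate inhibition of at least 30% and at least 1% of replicates passing that level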
SR-BI HDL uptake: blocks mouse SR-BI lipid uptake from DiI-HDL. AID 488896. ldlA[mSR-BI] CHO cells, DiI-HDL uptake fluorescence, 3 h. 320,000 compounds, 0.96% hits. inhibition, % at 12.5 µM. Q61009;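 active means mean replicate inhibition of at least 70% and a set share of replicates each scoring 70 or more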
Target sequence (Q61009 whole entry, looked up): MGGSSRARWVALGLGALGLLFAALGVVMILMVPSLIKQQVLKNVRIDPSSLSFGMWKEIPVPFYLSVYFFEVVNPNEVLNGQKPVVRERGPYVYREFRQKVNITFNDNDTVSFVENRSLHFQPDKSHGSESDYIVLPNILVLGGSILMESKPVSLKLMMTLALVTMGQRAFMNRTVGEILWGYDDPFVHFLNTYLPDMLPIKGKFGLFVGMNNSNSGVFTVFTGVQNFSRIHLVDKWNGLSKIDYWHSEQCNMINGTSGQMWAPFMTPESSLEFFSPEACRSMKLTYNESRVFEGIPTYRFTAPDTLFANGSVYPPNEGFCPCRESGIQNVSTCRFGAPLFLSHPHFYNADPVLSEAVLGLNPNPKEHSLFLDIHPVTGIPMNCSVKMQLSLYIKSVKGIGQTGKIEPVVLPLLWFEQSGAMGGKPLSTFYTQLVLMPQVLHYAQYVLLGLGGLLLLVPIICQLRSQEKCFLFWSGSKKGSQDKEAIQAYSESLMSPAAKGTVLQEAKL
Efflux pump mplx: blocks antifungal efflux pumps in multiplex yeast assay; inhibition, % at 10 µM; S. cerevisiae Candida pump triplex, Nile Red efflux; 330,000 compounds, 0.44% hits;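 active means plate passing quality check with inhibition over a set limit, or well fluorescence over plate mean plus 4 SD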;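 further: Nile Red retained in pooled yeast measured as flow cytometry median fluorescence; higher means more Nile Red kept so more efflux inhibition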
SR-BI DiI-HDL act: SR-BI HDL lipid transfer activation; CHO ldlA[mSR-BI] cells, DiI-HDL uptake fluorescence, 3 h; 100 = double the neutral-control signal; activation, % at 12.5 µM; 320,000 compounds, 0.096% hits;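 active means mean replicate activation of at least 60% and every replicate at or above 60%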
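Material: SR-BI-overexpressing, LDLR-lacking CHO cells | Dosing: Single compound concentration, delivered by pin transfer | Probe or stimulus: Labelled HDL, 10 µg/mL | Signal: Bottom-read cell fluorescence after medium removal, ex 550/em 595 nm | Schedule: 3 h, 37 °C | Evaluation: HDL uptake via cellular fluorescence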
Yeast cmpd fluor: flagged as fluorescent in efflux inhibitor counter-screen | S. cerevisiae AD/pABC3, compound fluorescence, flow cytometry | 1,700 compounds, 4% hits | shares compounds with Efflux pump mplx | fluorescence ratio to DMSO, % at 10 µM;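 active means fluorescence ratio to DMSO above its plate's cutoff, the plate mean ratio plus 5 SD, cut at about 210% in these data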;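 further: unstained yeast with no Nile Red so the signal is compound autofluorescence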
Mdr1 pump inh: inhibitors of Candida albicans Mdr1 efflux pump; shares compounds with Efflux pump mplx; S. cerevisiae AD/CaMDR1, Nile Red efflux, flow cytometry; inhibition, % at 10 µM; 1,700 compounds, 1% hits; AID 588518; in the data active means inhibition above about 26%;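 further: higher means more Nile Red retained so more efflux inhibition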
Cdr2 pump inh: blocks the Candida albicans Cdr2 efflux pump in yeast | shares compounds with Efflux pump mplx | S. cerevisiae AD/CaCDR2, Nile Red retention, flow cytometry | Nile Red retention ratio vs DMSO, % at 10 µM | 1,700 compounds, 4% hits; in the data active means Nile Red retention ratio vs DMSO above about 190%;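 further: higher ratio means more blocking of Cdr2 efflux of the dye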
CaCdr1 efflux inh: inhibitors of Candida albicans Cdr1 efflux pump. shares compounds with Efflux pump mplx. S. cerevisiae AD/CaCDR1, Nile Red efflux, flow cytometry. inhibition, % at 10 µM. 1,700 compounds, 1% hits;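 active means inhibition above the screen-wide mean plus twice its standard deviation, cut at about 32% in these data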
Large screens that a line does not name were inactive (follow-up assays come after a bar, where shown).

COc1ccc(S(=O)(=O)N2CCOC2CNC(=O)C(=O)NCc2ccc3c(c2)OCO3)cc1 (configuration not stated)	none (no result: FN deposit inh, CaV13 FRET inh) | Yeast cmpd fluor inactive | Mdr1 pump inh inactive | Cdr2 pump inh inactive | CaCdr1 efflux inh inactive
CC[n+]1c(/C=C/C=C/N(C(C)=O)c2ccccc2)sc2cc(OC)ccc21	Efflux pump mplx 3.5 (no result: SR-BI HDL uptake, SR-BI DiI-HDL act) | Yeast cmpd fluor 346 | Mdr1 pump inh inactive | Cdr2 pump inh inactive | CaCdr1 efflux inh inactive
COc1ccc(-c2oc3ccc(N4CCOCC4)cc3c2/C=C/c2ccc(OC)c(OC)c2)cc1	none
Cc1ccc2c(c1)CCCN2C(=O)C1CCCO1 (configuration not stated)	Efflux pump mplx 14 (no result: FN deposit inh) | Yeast cmpd fluor inactive | Mdr1 pump inh inactive | Cdr2 pump inh inactive | CaCdr1 efflux inh inactive
CCCCOc1ccccc1C1C(C(=O)OC)=CN(CC)C=C1C(=O)OC	none (no result: FN deposit inh, CaV13 FRET inh)
O=C(CN(c1cccc(C(F)(F)F)c1)S(=O)(=O)c1ccccc1)N1CCOCC1	none
Cc1ccc(S(=O)(=O)c2ccc(Cl)cc2)cc1S(N)(=O)=O	none
COc1ccc(CNC(=O)N(C)C[C@H]2OCc3ccccc3-c3ccccc3C(=O)N([C@@H](C)CO)C[C@@H]2C)cc1	none (no result: CaV13 FRET inh, SR-BI HDL uptake, Efflux pump mplx, SR-BI DiI-HDL act)
O=C(c1cn(-c2ccccc2)nc1-c1ccc(F)cc1)N1CCCCC1	Efflux pump mplx 11 (no result: FN deposit inh, CaV13 FRET inh) | Yeast cmpd fluor inactive | Mdr1 pump inh inactive | Cdr2 pump inh inactive | CaCdr1 efflux inh inactive
CCNS(=O)(=O)c1ccc2c(c1)NCC2	Efflux pump mplx 12 | Yeast cmpd fluor inactive | Mdr1 pump inh inactive | Cdr2 pump inh inactive | CaCdr1 efflux inh inactive
C[C@@H](O)C#Cc1cnc2c(c1)C(=O)N([C@@H](C)CO)C[C@H](C)[C@@H](CN(C)CC1CCOCC1)O2	none (no result: CaV13 FRET inh, SR-BI HDL uptake, Efflux pump mplx, SR-BI DiI-HDL act)
COc1ccccc1C(=O)COC(=O)/C=C/c1ccccc1	Efflux pump mplx 6.2 | Yeast cmpd fluor inactive | Mdr1 pump inh inactive | Cdr2 pump inh inactive | CaCdr1 efflux inh inactive
Cc1cc(NC(=O)c2cc3cc([N+](=O)[O-])ccc3s2)no1	none (no result: SR-BI HDL uptake, Efflux pump mplx, SR-BI DiI-HDL act)
CSCCC(NC(=O)c1ccccc1Cl)C(=O)N1CCC1 (configuration not stated)	none
Cc1ccc2nc(/C(C#N)=C/c3ccc(O)c(O)c3)[nH]c2c1	Efflux pump mplx 3.4 | Yeast cmpd fluor inactive | Mdr1 pump inh inactive | Cdr2 pump inh inactive | CaCdr1 efflux inh inactive
CO[C@H]1CN(C)C(=O)c2ccc(NC(C)=O)cc2OC[C@H](C)N(C(=O)c2ccccc2F)C[C@@H]1C	none (no result: CaV13 FRET inh, SR-BI HDL uptake, Efflux pump mplx, SR-BI DiI-HDL act)
Cc1occc1C(=O)N(C)CC1CCCN(CCc2ccccc2F)C1 (configuration not stated)	Efflux pump mplx 5.0 | Yeast cmpd fluor inactive | Mdr1 pump inh inactive | Cdr2 pump inh inactive | CaCdr1 efflux inh inactive
CSCCC(NC(=O)c1ccccc1Cl)C(=O)N(C)Cc1cccs1 (configuration not stated)	Efflux pump mplx 5.5 | Yeast cmpd fluor inactive | Mdr1 pump inh inactive | Cdr2 pump inh inactive | CaCdr1 efflux inh inactive
C[C@@H]1CCCCO[C@@H](CN(C)C(=O)Nc2ccc3c(c2)OCO3)[C@H](C)CN([C@H](C)CO)C(=O)c2cc(NC(=O)c3ccncc3)ccc2O1	none (no result: CaV13 FRET inh, SR-BI HDL uptake, Efflux pump mplx, SR-BI DiI-HDL act)
C[C@@]12C(=O)Nc3ccc(Cl)cc3C(=O)N1[C@H]1c3cc(Cl)ccc3OC[C@@H]1[C@@H]2c1ccccc1	none | Yeast cmpd fluor inactive | Mdr1 pump inh inactive | Cdr2 pump inh inactive | CaCdr1 efflux inh inactive
CCN(CC)c1ccc(/C=C2\C(=O)c3ccc(C(=O)O)cc3C2=O)cc1	Efflux pump mplx 5.8 (no result: FN deposit inh) | Yeast cmpd fluor 208 | Mdr1 pump inh inactive | Cdr2 pump inh 668 | CaCdr1 efflux inh inactive
Cc1ccc(S(=O)(=O)c2ccc(Cl)cc2)cc1S(=O)(=O)N(C)CC(=O)O	Efflux pump mplx 15 | Yeast cmpd fluor inactive | Mdr1 pump inh inactive | Cdr2 pump inh inactive | CaCdr1 efflux inh inactive
C[C@H]1CN([C@@H](C)CO)S(=O)(=O)c2ccc(-c3ccccc3)cc2O[C@@H]1CN(C)S(C)(=O)=O	none (no result: CaV13 FRET inh, SR-BI HDL uptake, Efflux pump mplx, SR-BI DiI-HDL act)
CC(C)NC(=O)N[C@H]1CC[C@@H](CCNC(=O)C2CCCC2)O[C@H]1CO	none (no result: CaV13 FRET inh, SR-BI HDL uptake, Efflux pump mplx, SR-BI DiI-HDL act)
Cc1cc(C)nc(N/C(=N\S(=O)(=O)Cc2ccccc2)Nc2ccccc2Br)n1	Efflux pump mplx 13 | Yeast cmpd fluor inactive | Mdr1 pump inh inactive | Cdr2 pump inh inactive | CaCdr1 efflux inh inactive
COc1ccc(CNC(=O)C(=O)NCC2OCCN2S(=O)(=O)c2ccc(OC)cc2)cc1 (configuration not stated)	none (no result: FN deposit inh, CaV13 FRET inh) | Yeast cmpd fluor inactive | Mdr1 pump inh inactive | Cdr2 pump inh inactive | CaCdr1 efflux inh inactive
C[C@H](CO)N1C[C@H](C)[C@@H](CN(C)S(=O)(=O)c2cccs2)Oc2ccc(NC(=O)NC3CCCCC3)cc2CC1=O	none (no result: CaV13 FRET inh, SR-BI HDL uptake, Efflux pump mplx, SR-BI DiI-HDL act)
O=C(C[C@H]1C=C[C@H](NC(=O)c2ccccc2)[C@@H](CO)O1)NCc1ccc(Oc2ccccc2)cc1	none (no result: CaV13 FRET inh, SR-BI HDL uptake, Efflux pump mplx, SR-BI DiI-HDL act)
CC(C)NC(=O)N(C)C[C@H]1OCCCC[C@H](C)Oc2ccc(NC(=O)Nc3cccc4ccccc34)cc2C(=O)N([C@H](C)CO)C[C@H]1C	none (no result: CaV13 FRET inh, SR-BI HDL uptake, Efflux pump mplx, SR-BI DiI-HDL act)
COc1ccccc1NC(=O)c1ccccc1NC(=O)c1cc(Cl)ccc1NC(=O)c1ccco1	Efflux pump mplx 0.5 | Yeast cmpd fluor inactive | Mdr1 pump inh inactive | Cdr2 pump inh inactive | CaCdr1 efflux inh inactive
